Experimental data of several laboratories.
Lines come from different studies, so protocols differ.
Cell line: HeLa
Observed: cell growth or viability

SMILES	method	time	IC50
COc1cccc2c1C(=O)c1c(O)c3c(c(O)c1C2=O)C[C@@](O)(C(=O)CO)C[C@@H]3O[C@H]1C[C@H](N)[C@H](O)[C@H](C)O1	MTT	48 h	0.51 µM
O=C(Cn1cc(COc2ncnc3[nH]cnc23)nn1)Nc1ccc(O)cc1	MTT	–	17.6 µM
COc1cccc2c1C(=O)c1c(O)c3c(c(O)c1C2=O)C[C@@](O)(C(=O)CO)C[C@@H]3O[C@H]1C[C@H](N)[C@H](O)[C@H](C)O1	MTT	75 h	0.27 µM
COc1cc(C(=O)C[n+]2cn(CCC(C)C)c3ccccc32)c(OC)c2ccccc12	MTT	24 h	17 µM
CN(C)c1ccc(Nc2nc(-c3ccncc3)nc3c2CC(N)CC3)cc1 (stereo not drawn)	MTT	–	38.2 µM
CC(=O)O[C@@]12CO[C@@H]1C[C@H](O)[C@@]1(C)C(=O)[C@H](O)C3=C(C)[C@@H](OC(=O)[C@H](O)[C@@H](NC(=O)OC(C)(C)C)c4ccccc4)C[C@@](O)([C@@H](OC(=O)c4ccccc4)[C@H]21)C3(C)C	MTT	48 h	60.7 µM
O=Cc1cccc(NC(=O)Cn2cc(COc3ncnc4[nH]cnc34)nn2)c1	MTT	–	22.1 µM
CCC(=CCc1c(O)cc2c(c1O)C(=O)CC(c1ccc(O)cc1)O2)CC (stereo in doubt)	MTT	–	19.1 µM
COc1ccc(-c2n(CCC(C)C)c3ccccc3[n+]2Cc2cc(OCCC(C)C)c3ccccc3c2OCCC(C)C)cc1	MTT	24 h	10.9 µM
CSc1ccccc1-c1ccc(C(N)=O)c2[nH]c3c(c12)CC(N)CC3 (stereo not drawn)	–	–	0.21 µM
CC(C)CCOc1cc(C(=O)C[n+]2cn(Cc3ccccc3)c3ccccc32)c(OCCC(C)C)c2ccccc12	MTT	24 h	14.8 µM
CCC(=CCc1c(O)cc2c(c1O)C(=O)C[C@@H](c1ccccc1O)O2)CC	MTT	48 h	51.3 µM
COC(C)c1n(CCC(C)C)c2ccccc2[n+]1Cc1cc(OCCC(C)C)c2ccccc2c1OCCC(C)C (stereo not drawn)	MTT	24 h	5.7 µM
Cc1ccc(NC(=O)Cn2cc(COc3ncnc4[nH]cnc34)nn2)c(C)c1	MTT	–	21.4 µM
COc1cccc(NC(=S)N/N=C/c2cccc3cc4ccccc4nc23)c1	MTT	48 h	46.8 µM
CCCCCCCCOc1cc(C(=O)C[n+]2cn(CCC(C)C)c3ccccc32)c(OCCCCCCCC)c2ccccc12	MTT	24 h	14.3 µM
CN1CCc2c(c3ccccc3n2Cc2ccc(C(=O)NO)cc2)C1	CCK-8	48 h	17.6 µM
CSc1ccccc1-c1cc(C(N)=O)c2[nH]c3c(c2c1)CC(N)CC3 (stereo not drawn)	–	–	1.46 µM
CC(C)CCOc1cc(C[n+]2c(-c3ccccc3)n(CCC(C)C)c3ccccc32)c(OCCC(C)C)c2ccccc12	MTT	24 h	7.3 µM
[Cl-].[Li+]	MTT	–	> 10000 µM
CCCNC(=S)N/N=C/c1cccc2cc3ccccc3nc12	MTT	48 h	36.2 µM
Cc1cc2c(cc1C)[n+](Cc1cc(OCCC(C)C)c3ccccc3c1OCCC(C)C)cn2CCC(C)C	MTT	24 h	8.9 µM
CNc1cccc(Nc2nc(-c3ccncc3)nc3c2CNCC3)c1	MTT	–	> 100 µM
CC(C)CNC(=S)N/N=C/c1cccc2cc3ccccc3nc12	MTT	48 h	25.5 µM
Cc1n(CCC(C)C)c2ccccc2[n+]1Cc1cc(OCCC(C)C)c2ccccc2c1OCCC(C)C	MTT	24 h	7.6 µM
Cc1cccc(NC(=O)Cn2cc(COc3ncnc4[nH]cnc34)nn2)c1	MTT	–	28.6 µM
O=[N+]([O-])c1ccc(NC(=S)N/N=C/c2cccc3cc4ccccc4nc23)cc1	MTT	48 h	7.5 µM
